From ChEMBL document CHEMBL1240373, “Glycerol monolaurate inhibits Candida and Gardnerella vaginalis in vitro and in vivo but not Lactobacillus” (Antimicrob Agents Chemother, 2010)
Activity calls are given as the source filed them.

Columns and labels:
Lactobacillus [1] = experiment: Antibacterial activity against Lactobacillus-mediated vaginal infection in woman at 0.5% treated via intravaginal gels every 12 hrs for 2 days measured post application; format: functional; conditions: Vagina
Procedure, shortened: (§1)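 Double-blind randomized study. Women self-applied intravaginal gel (warming-gel vehicle) with 0, 0.5 or 5% GML every 12 h for 2 days. Swabs were taken before and just after the first dose and 12 h after the last dose, placed in 1 ml Todd Hewitt broth, serially diluted and plated on chocolate agar (37°C, 7% CO2, up to 3 days). Organisms were identified by colony features as CFU/ml secretions, visit 1 vs visit 2. Detection limit 10^2 CFU/ml.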

Candida albicans [2] = experiment: Antifungal activity against Candida albicans SC5314 assessed as => 3-log drop in number of fungal CFU/ml at 100 ug/ml after 4 to 8 hrs; format: functional, organism-based
Procedure, shortened: (§2)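 Candida species (C. albicans SC5314 and clinical isolates, C. glabrata, C. kefyr, C. parapsilosis, C. tropicalis, C. krusei) grown 24 h at 37°C with 200 rpm shaking in 25 ml Todd Hewitt broth with GML at 0, 50, 100 or 500 μg/ml. CFU were counted at time points by serial dilution and plating. Fungicidal was defined as a ≥3-log CFU/ml drop.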

Lactobacillus [3] = experiment: Antibacterial activity against Lactobacillus-mediated vaginal infection in woman assessed as effect on vaginal pH at 0.5% treated via intravaginal gels every 12 hrs for 2 days measured post application; format: functional; conditions: Vagina
Procedure, shortened: (§3)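 Women self-applied vaginal gels containing 0, 0.5 or 5% GML in a warming-gel vehicle every 12 h for 2 days. Vaginal pH was measured at visit 1 (before the first dose) and visit 2, and the two visits were compared.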

Homo sapiens [4] = species on record: Homo sapiens; experiment: Toxicity in woman with vaginal infection assessed as adverse events at 5% treated via intravaginal gels every 12 hrs for 2 days measured post application; conditions: in vivo, other
Gardnerella vaginalis [5] = experiment: Antibacterial activity against Gardnerella vaginalis-mediated vaginal infection in woman at 5% treated via intravaginal gels every 12 hrs for 2 days measured post application; format: functional, organism-based; conditions: Vagina; procedure, shortened: as §1
Candida tropicalis = experiment: Antifungal activity against Candida tropicalis assessed as => 3-log drop in number of fungal CFU/ml at 500 ug/ml after 4 to 8 hrs; format: functional, organism-based; procedure, shortened: as §2
Homo sapiens [6] = species on record: Homo sapiens; experiment: Toxicity in woman with Candida-mediated vaginal infection assessed as adverse events at 5% treated via intravaginal gels every 12 hrs for 2 days measured post application; format: organism-based, Vagina; conditions: in vivo, other
Gardnerella vaginalis [7] = experiment: Antibacterial activity against Gardnerella vaginalis assessed as => 3-log drop in number of fungal CFU/ml at 1 to 10 ug/ml after 24 hrs; format: functional, organism-based
Candida albicans [8] = experiment: Antifungal activity against Candida albicans SC5314 clinical isolate at 100 ug/ml after 24 hrs; format: functional, organism-based; procedure, shortened: as §2
Lactobacillus [9] = experiment: Antibacterial activity against Lactobacillus-mediated vaginal infection in woman assessed as effect on vaginal pH at 5% treated via intravaginal gels every 12 hrs for 2 days measured post application; format: functional; conditions: Vagina; procedure, shortened: as §3
Candida [10] = experiment: Antifungal activity against Candida-mediated vaginal infection in woman at 5% treated via intravaginal gels every 12 hrs for 2 days measured post application; format: functional, organism-based; conditions: Vagina; procedure, shortened: as §1
Candida [11] = experiment: Antifungal activity against Candida-mediated vaginal infection in woman assessed as effect on vaginal pH at 0.5% treated via intravaginal gels every 12 hrs for 2 days measured post application; format: functional, organism-based; conditions: Vagina; procedure, shortened: as §3
Lactobacillus [12] = experiment: Antibacterial activity against Lactobacillus-mediated vaginal infection in woman at 5% treated via intravaginal gels every 12 hrs for 2 days measured post application; format: functional; conditions: Vagina; procedure, shortened: as §1
Candida [13] = experiment: Antifungal activity against Candida-mediated vaginal infection in woman at 0.5% treated via intravaginal gels every 12 hrs for 2 days measured post application; format: functional, organism-based; conditions: Vagina; procedure, shortened: as §1
Gardnerella vaginalis [14] = experiment: Antibacterial activity against Gardnerella vaginalis-mediated vaginal infection in woman assessed as effect on vaginal pH at 0.5% treated via intravaginal gels every 12 hrs for 2 days measured post application; format: functional, organism-based; conditions: Vagina; procedure, shortened: as §3
Gardnerella vaginalis [15] = experiment: Antibacterial activity against Gardnerella vaginalis-mediated vaginal infection in woman at 0.5% treated via intravaginal gels every 12 hrs for 2 days measured post application; format: functional, organism-based; conditions: Vagina; procedure, shortened: as §1
Homo sapiens [16] = species on record: Homo sapiens; experiment: Toxicity in woman with Gardnerella vaginalis-mediated vaginal infection assessed as adverse events at 5% treated via intravaginal gels every 12 hrs for 2 days measured post application; format: organism-based, Vagina; conditions: in vivo, other
Candida parapsilosis = experiment: Antifungal activity against Candida parapsilosis assessed as => 3-log drop in number of fungal CFU/ml at 500 ug/ml after 4 to 8 hrs; format: functional, organism-based; procedure, shortened: as §2
Kluyveromyces marxianus = experiment: Antifungal activity against Candida pseudotropicalis kefyr assessed as => 3-log drop in number of fungal CFU/ml at 100 ug/ml after 4 to 8 hrs; format: functional, organism-based; procedure, shortened: as §2
Nakaseomyces glabratus = experiment: Antifungal activity against Candida glabrata assessed as => 3-log drop in number of fungal CFU/ml at 500 ug/ml after 4 to 8 hrs; format: functional, organism-based; procedure, shortened: as §2
Gardnerella vaginalis [17] = experiment: Antibacterial activity against Gardnerella vaginalis-mediated vaginal infection in woman assessed as effect on vaginal pH at 5% treated via intravaginal gels every 12 hrs for 2 days measured post application; format: functional, organism-based; conditions: Vagina; procedure, shortened: as §3
Candida [18] = experiment: Antifungal activity against Candida-mediated vaginal infection in woman assessed as effect on vaginal pH at 5% treated via intravaginal gels every 12 hrs for 2 days measured post application; format: functional, organism-based; conditions: Vagina; procedure, shortened: as §3
Pichia kudriavzevii = experiment: Antifungal activity against Candida krusei assessed as => 3-log drop in number of fungal CFU/ml at 500 ug/ml after 4 to 8 hrs; format: functional, organism-based; procedure, shortened: as §2

**Q.** What does the source list for `CCCCCCCCCCCC(=O)OCC(O)CO` (stereo not drawn) [GLYCEROL MONOLAURATE]?
**A.** Activity (Lactobacillus [1]): inactive; Activity (Candida albicans [2]): Active; Activity (Lactobacillus [3]): inactive; Activity (Homo sapiens [4]): Non-toxic; Activity (Gardnerella vaginalis [5]): Active; Activity (Candida tropicalis): Active; Activity (Homo sapiens [6]): Non-toxic; Activity (Gardnerella vaginalis [7]): Active; Activity (Candida albicans [8]): Active; Activity (Lactobacillus [9]): inactive; Activity (Candida [10]): Active; Activity (Candida [11]): inactive; Activity (Lactobacillus [12]): inactive; Activity (Candida [13]): Active; Activity (Gardnerella vaginalis [14]): inactive; Activity (Gardnerella vaginalis [15]): Active; Activity (Homo sapiens [16]): Non-toxic; Activity (Candida parapsilosis): Active; Activity (Kluyveromyces marxianus): Active; Activity (Nakaseomyces glabratus): Active; Activity (Gardnerella vaginalis [17]): inactive; Activity (Candida [18]): inactive; Activity (Pichia kudriavzevii): Active
